What is called MIC is the lowest concentration that inhibits growth of the organism. Lower therefore signals a more susceptible organism. Usually inhibition stands for the change of the read-out against control, counted positive when it falls. Higher therefore signals strong suppression.

Values after ≈ are worked out from the molar mass of the structure shown.

Common to all, as to assay type: functional
The test system of assay [1] is Enterococcus faecium. The experiment in a line: Antibacterial activity against Enterococcus faecium 7130724 by broth microdilution method.
Assay [2] concerns Enterococcus faecalis. Nature of the assay: Antibacterial activity against Enterococcus faecalis ATCC 29212 by broth microdilution method. The gist of the method:
(§1)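 Broth microdilution MICs were run per CLSI M07-A8 (2009). The strain panel included C. difficile ATCC 43255, E. faecalis ATCC 29212 and S. pyogenes ATCC BAA-595.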

Assay [3] concerns Staphylococcus aureus. The experiment in a line: Antibacterial activity against Staphylococcus aureus A4.018 by broth microdilution method.
Assay [4] has as its system Streptococcus pyogenes. The experiment in a line: Antibacterial activity against Streptococcus pyogenes ATCC BAA-595 by broth microdilution method. A digest of the protocol:
as §1
For orientation: Broth dilution looks for growth in wells or tubes with falling amounts of substance.

Assay [5] is described as follows: Antibacterial activity against Clostridium difficile ATCC 43255 by broth microdilution method. The following applies: Clostridioides difficile. The gist of the method:
as §1

For assay [6], the system named is Escherichia coli. Nature of the assay: Inhibition of protein synthesis in Escherichia coli S30 extract at 2 uM after 75 mins by luciferase based luminescence assay relative to GE2270A.

Take `CNC(=O)C[C@@H]1NC(=O)c2csc(n2)-c2ccc(-c3nc(N(CCCC(=O)O)C(=O)c4ccc(C(=O)O)cn4)cs3)nc2-c2csc(n2)-c2csc(n2)[C@H]([C@@H](O)c2ccccc2)NC(=O)CNC(=O)c2nc(sc2COC)[C@H](C(C)C)NC(=O)c2nc1sc2C`: the MIC in assay [1] is 32 µg/mL (≈ 24 µM); in assay [2] it was 16 µg/mL (≈ 12 µM); in assay [3] it was 32 µg/mL (≈ 24 µM); in assay [4], > 32 µg/mL; in assay [5] it was 4 µg/mL (≈ 3 µM). Also, testing at 2 µM in assay [6] gave an inhibition of 30%.
For the compound `CNC(=O)C[C@@H]1NC(=O)c2csc(n2)-c2ccc(-c3nc(N(CCOCC(=O)O)C(=O)O[C@H]4CC[C@H](C(=O)O)CC4)cs3)nc2-c2csc(n2)-c2csc(n2)[C@H]([C@@H](O)c2ccccc2)NC(=O)CNC(=O)c2nc(sc2COC)[C@H](C(C)C)NC(=O)c2nc1sc2C`, the MIC stood at 2 µg/mL (≈ 1.46 µM) in assay [1]; 2 µg/mL (≈ 1.46 µM) in assay [2]; 4 µg/mL (≈ 2.92 µM) in assay [3]; 4 µg/mL (≈ 2.92 µM) in assay [4]; 0.125 µg/mL (≈ 0.0913 µM) in assay [5]. In assay [6], this compound registered an inhibition at 2 µM of 67%.
As to `CNC(=O)C[C@@H]1NC(=O)c2csc(n2)-c2ccc(-c3nc(N(CCCCC(=O)O)C(=O)OC4CC(C(=O)O)C4)cs3)nc2-c2csc(n2)-c2csc(n2)[C@H]([C@@H](O)c2ccccc2)NC(=O)CNC(=O)c2nc(sc2COC)[C@H](C(C)C)NC(=O)c2nc1sc2C` (some centres undefined), the MIC amounted to 0.25 µg/mL (≈ 0.187 µM) in assay [1]; 0.25 µg/mL (≈ 0.187 µM) in assay [2]; 0.5 µg/mL (≈ 0.374 µM) in assay [3]; 2 µg/mL (≈ 1.49 µM) in assay [4]; 0.03 µg/mL (≈ 0.0224 µM) in assay [5]. The compound further had an inhibition at 2 µM in assay [6] of 67%.
On to `CNC(=O)C[C@@H]1NC(=O)c2csc(n2)-c2ccc(-c3nc(N(CCCCC(=O)O)C(=O)OCc4ccc(C(=O)O)cn4)cs3)nc2-c2csc(n2)-c2csc(n2)[C@H]([C@@H](O)c2ccccc2)NC(=O)CNC(=O)c2nc(sc2COC)[C@H](C(C)C)NC(=O)c2nc1sc2C`, for which the MIC in assay [1] is 1 µg/mL (≈ 0.727 µM); in assay [2], 1 µg/mL (≈ 0.727 µM); in assay [3], 2 µg/mL (≈ 1.45 µM); in assay [4], 4 µg/mL (≈ 2.91 µM); in assay [5], 0.125 µg/mL (≈ 0.0909 µM). The same compound showed an inhibition at 2 µM in assay [6] of 67%.
`CNC(=O)C[C@@H]1NC(=O)c2csc(n2)-c2ccc(-c3nc(NC(=O)N4C[C@H](CCC(=O)O)C[C@H](CCC(=O)O)C4)cs3)nc2-c2csc(n2)-c2csc(n2)[C@H]([C@@H](O)c2ccccc2)NC(=O)CNC(=O)c2nc(sc2COC)[C@H](C(C)C)NC(=O)c2nc1sc2C`: the MIC in assay [1] was 4 µg/mL (≈ 2.96 µM); in assay [2], 2 µg/mL (≈ 1.48 µM); in assay [3], 4 µg/mL (≈ 2.96 µM); in assay [4], 4 µg/mL (≈ 2.96 µM); in assay [5] it was 0.25 µg/mL (≈ 0.185 µM). Also, 2 µM produced 30% inhibition in assay [6].
Regarding `CNC(=O)C[C@@H]1NC(=O)c2csc(n2)-c2ccc(-c3nc(N(CCCCC(=O)O)C(=O)OCC4CC4C(=O)O)cs3)nc2-c2csc(n2)-c2csc(n2)[C@H]([C@@H](O)c2ccccc2)NC(=O)CNC(=O)c2nc(sc2COC)[C@H](C(C)C)NC(=O)c2nc1sc2C` (some centres undefined), the MIC in assay [1] worked out at 0.5 µg/mL (≈ 0.374 µM); in assay [2], 0.125 µg/mL (≈ 0.0934 µM); in assay [3], 0.25 µg/mL (≈ 0.187 µM); in assay [4], 2 µg/mL (≈ 1.49 µM); in assay [5], 0.03 µg/mL (≈ 0.0224 µM). Besides, the inhibition at 2 µM in assay [6] amounted to 67%.
Take `CNC(=O)C[C@@H]1NC(=O)c2csc(n2)-c2ccc(-c3nc(N(CCCCC(CCC(=O)O)C(=O)O)C(=O)O[C@H]4CC[C@H](C(=O)O)CC4)cs3)nc2-c2csc(n2)-c2csc(n2)[C@H]([C@@H](O)c2ccccc2)NC(=O)CNC(=O)c2nc(sc2COC)[C@H](C(C)C)NC(=O)c2nc1sc2C` (some centres undefined): the MIC in assay [1] turned out to be 8 µg/mL (≈ 5.51 µM); in assay [2] it was 8 µg/mL (≈ 5.51 µM); in assay [3] it was 16 µg/mL (≈ 11 µM); in assay [4] it was 8 µg/mL (≈ 5.51 µM); in assay [5] it was 0.25 µg/mL (≈ 0.172 µM). 2 µM produced 50% inhibition in assay [6].
`CNC(=O)C[C@@H]1NC(=O)c2csc(n2)-c2ccc(-c3nc(N(CCCC(CCCCCCC(=O)O)C(=O)O)C(=O)O[C@H]4CC[C@H](C(=O)O)CC4)cs3)nc2-c2csc(n2)-c2csc(n2)[C@H]([C@@H](O)c2ccccc2)NC(=O)CNC(=O)c2nc(sc2COC)[C@H](C(C)C)NC(=O)c2nc1sc2C` (some centres undefined): the MIC was found to be 0.5 µg/mL (≈ 0.334 µM) in assay [1]; 0.25 µg/mL (≈ 0.167 µM) in assay [2]; 1 µg/mL (≈ 0.669 µM) in assay [3]; 1 µg/mL (≈ 0.669 µM) in assay [4]; 0.06 µg/mL (≈ 0.0401 µM) in assay [5]. The compound also registered an inhibition at 2 µM in assay [6] of 50%.
Take `CNC(=O)C[C@@H]1NC(=O)c2csc(n2)-c2ccc(-c3nc(N(CCCCC(=O)O)C(=O)OC(CCCCC(=O)O)CCC(=O)O)cs3)nc2-c2csc(n2)-c2csc(n2)[C@H]([C@@H](O)c2ccccc2)NC(=O)CNC(=O)c2nc(sc2COC)[C@H](C(C)C)NC(=O)c2nc1sc2C` (some centres undefined): the MIC was 32 µg/mL (≈ 22.4 µM) in assay [1]; 16 µg/mL (≈ 11.2 µM) in assay [2]; 32 µg/mL (≈ 22.4 µM) in assay [3]; > 32 µg/mL in assay [4]; 2 µg/mL (≈ 1.4 µM) in assay [5]. Also, the inhibition at 2 µM in assay [6] is 50%.
As for `CNC(=O)C[C@@H]1NC(=O)c2csc(n2)-c2ccc(-c3nc(N(C)C(=O)CCCC(=O)O)cs3)nc2-c2csc(n2)-c2csc(n2)[C@H]([C@@H](O)c2ccccc2)NC(=O)CNC(=O)c2nc(sc2COC)[C@H](C(C)C)NC(=O)c2nc1sc2C`, the MIC in assay [1] is 4 µg/mL (≈ 3.27 µM); in assay [2], 2 µg/mL (≈ 1.63 µM); in assay [3] it was 2 µg/mL (≈ 1.63 µM); in assay [4], > 64 µg/mL. Further, the inhibition at 2 µM in assay [6] was 30%.
